Series [1] can be described thus: Cmax in chimeric mouse transplanted with human hepatocytes at 3 mg/kg, po. Also noted: dose 3 mg/kg, route oral. The format is ADME, organism-based, Hepatocyte. The method, boiled down: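 Single 3 mg/kg oral dose of compound in 50% PEG400 with equimolar HCl in saline to h-PXB or r-PXB mice (n=3~4). Orbital-vein blood (heparinized) taken over 0–6 hr; plasma stored at -30°C and assayed by LC/MS/MS. Non-compartmental analysis: Cmax from observed values, AUC by trapezoidal rule extrapolated to infinity, CLoral = Dose/AUCpo.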

Series [2] in a line: Half life in rat at 3 mg/kg, iv. Also noted: dose 3 mg/kg, route intravenous. To be noted: in vivo. The series is classed as ADME, organism-based.
Series [3] is described as follows: Half life in chimeric mouse transplanted with rat hepatocytes at 3 mg/kg, iv. The format is ADME, organism-based, Hepatocyte. Also noted: dose 3 mg/kg, route intravenous. The method, boiled down:
(§1)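 Single 3 mg/kg intravenous dose in 10% DMSO, 10% PEG400 with equimolar HCl in saline to h-PXB or r-PXB mice (n=3~4). Orbital-vein plasma collected over 0–6 hr and measured by LC/MS/MS. Non-compartmental analysis; AUC by trapezoidal rule extrapolated to infinity; CLt = Dose/AUCiv.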

Series [4] can be described thus: Total clearance in chimeric mouse transplanted with rat hepatocytes at 3 mg/kg, iv. The series is classed as ADME, organism-based, Hepatocyte. Also noted: dose 3 mg/kg, route intravenous. To be noted: read-out: CLH. The essentials:
as §1

Series [5] can be described thus: Total clearance in chimeric mouse transplanted with human hepatocytes at 3 mg/kg, iv. Set-up: dose 3 mg/kg, route intravenous. The format is ADME, organism-based, Hepatocyte. The essentials:
as §1

Series [6] is described as follows: Half life in chimeric mouse transplanted with human hepatocytes at 3 mg/kg, iv. The series is classed as ADME, organism-based, Hepatocyte. Also noted: dose 3 mg/kg, route intravenous. The method, boiled down: as §1
Series [7] in a line: Intrinsic clearance in hepatocytes isolated from chimeric mouse transplanted with rat hepatocytes assessed as per million cells at 10 uM after 2 hrs by LC/MS/MS analysis. The format is ADME, cell-based, Hepatocyte. The note with it: read-out: CLH. The method, boiled down: (§2)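 Fresh hepatocytes from h-PXB mice (mouse cells removed with 66Z rat IgG and anti-rat IgG magnetic beads) or r-PXB mice, 1×10^6 cells/mL in serum-free Krebs-Henseleit buffer. Incubated with 10 μM compound (0.5% acetonitrile) at 37°C under 5% CO₂/95% O₂ with shaking, sampled 0–2 hr. Quenched with acetonitrile, analysed by LC/MS/MS, n=3. CLint derived from first-order depletion rate constant.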

Series [8] in a line: Intrinsic clearance in hepatocytes isolated from chimeric mouse transplanted with human hepatocytes assessed as per million cells at 10 uM after 2 hrs by LC/MS/MS analysis. The format is ADME, cell-based, Hepatocyte. To be noted: read-out: CLH. The method, boiled down:
as §2

Series [9] can be described thus: Drug excretion in feces of chimeric mouse transplanted with rat hepatocytes at 3 mg/kg, iv as single dose. The series is classed as ADME, organism-based, Hepatocyte. Set-up: dose 3 mg/kg, route intravenous. To be noted: read-out: Drug excretion. The method, boiled down:
(§3)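 After a 3 mg/kg i.v. dose, pooled urine and feces were collected from metabolic cages over 0–24 hr (n=3). Samples were homogenized in 10 volumes of water, mixed with acetonitrile and analysed by UPLC (UV 254 nm) and LC/MS/MS. Excretion expressed as % of dose.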

Series [10] can be described thus: Drug excretion in urine of chimeric mouse transplanted with rat hepatocytes at 3 mg/kg, iv as single dose. The series is classed as ADME, organism-based, Hepatocyte. Also noted: dose 3 mg/kg, route intravenous. The note with it: read-out: Drug excretion. The method, boiled down:
as §3

Series [11] relates to Mus musculus. In words: Drug metabolism in plasma of chimeric mouse transplanted with rat hepatocytes at 3 mg/kg, iv as single dose. The format is ADME, organism-based, Hepatocyte. Also noted: dose 3 mg/kg, route intravenous. The essentials: (§4)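 Pooled plasma from h-PXB or r-PXB mice after a 3 mg/kg i.v. dose was mixed with an equal volume of acetonitrile and centrifuged. Metabolites were profiled by C18 UPLC with ammonium formate/acetonitrile gradient, UV 254 nm, and Orbitrap MS/MS. Scored as detected or not detected.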

The target in series [12] is T1, aldehyde oxidase (Rattus norvegicus, UniProt Q9Z0U5).
T1 sequence (Q9Z0U5 whole entry): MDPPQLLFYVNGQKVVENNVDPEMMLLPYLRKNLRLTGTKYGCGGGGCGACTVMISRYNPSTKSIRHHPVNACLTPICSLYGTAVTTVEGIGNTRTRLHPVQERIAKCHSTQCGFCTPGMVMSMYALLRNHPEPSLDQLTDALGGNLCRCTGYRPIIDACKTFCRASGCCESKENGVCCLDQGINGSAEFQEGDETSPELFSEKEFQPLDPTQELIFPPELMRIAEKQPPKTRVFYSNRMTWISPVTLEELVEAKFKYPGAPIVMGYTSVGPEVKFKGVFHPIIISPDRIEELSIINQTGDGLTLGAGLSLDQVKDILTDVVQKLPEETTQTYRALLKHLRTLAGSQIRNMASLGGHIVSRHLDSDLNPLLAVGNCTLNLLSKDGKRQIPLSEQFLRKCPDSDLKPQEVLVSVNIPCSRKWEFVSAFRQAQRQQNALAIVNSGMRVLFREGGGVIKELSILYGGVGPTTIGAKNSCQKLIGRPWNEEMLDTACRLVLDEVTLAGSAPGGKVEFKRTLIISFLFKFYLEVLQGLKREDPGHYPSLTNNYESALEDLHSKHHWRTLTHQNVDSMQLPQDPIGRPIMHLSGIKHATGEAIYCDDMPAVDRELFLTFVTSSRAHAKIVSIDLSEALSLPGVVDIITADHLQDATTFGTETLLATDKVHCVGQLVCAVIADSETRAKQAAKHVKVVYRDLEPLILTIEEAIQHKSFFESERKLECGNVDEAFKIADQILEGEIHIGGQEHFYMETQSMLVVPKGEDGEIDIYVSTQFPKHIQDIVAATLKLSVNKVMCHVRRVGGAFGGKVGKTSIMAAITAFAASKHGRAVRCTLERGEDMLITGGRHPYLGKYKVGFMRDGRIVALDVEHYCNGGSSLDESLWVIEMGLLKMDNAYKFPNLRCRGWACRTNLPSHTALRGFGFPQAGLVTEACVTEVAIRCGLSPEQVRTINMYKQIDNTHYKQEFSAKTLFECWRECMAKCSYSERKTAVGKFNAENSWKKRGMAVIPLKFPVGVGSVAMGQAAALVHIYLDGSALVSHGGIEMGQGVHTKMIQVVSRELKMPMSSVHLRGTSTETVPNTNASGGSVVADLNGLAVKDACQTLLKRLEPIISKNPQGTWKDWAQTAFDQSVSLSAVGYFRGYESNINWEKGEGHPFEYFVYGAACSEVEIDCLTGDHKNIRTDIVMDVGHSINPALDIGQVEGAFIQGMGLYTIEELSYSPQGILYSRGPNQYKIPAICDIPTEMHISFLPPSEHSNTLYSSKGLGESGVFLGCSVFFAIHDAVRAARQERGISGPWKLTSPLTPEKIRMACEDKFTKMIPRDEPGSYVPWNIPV
As to the kind of experiment: Activity of aldehyde oxidase in hepatocytes isolated from chimeric mouse transplanted with rat hepatocytes assessed as enzyme-mediated drug metabolism measured as compound remaining at 10 uM after 2 hrs by LC/MS/MS analysis. The format is ADME, cell-based, Hepatocyte. To be noted: read-out: Stability. The essentials: as §2

Series [13] in a line: Drug excretion in feces of chimeric mouse transplanted with human hepatocytes at 3 mg/kg, iv as single dose. The format is ADME, organism-based, Hepatocyte. To be noted: read-out: Drug excretion. Also noted: dose 3 mg/kg, route intravenous. The essentials:
as §3

The nature of series [14]: Drug excretion in urine of chimeric mouse transplanted with human hepatocytes at 3 mg/kg, iv as single dose. To be noted: read-out: Drug excretion. Set-up: dose 3 mg/kg, route intravenous. The series is classed as ADME, organism-based, Hepatocyte. The method, boiled down: as §3
In series [15] the test system is Mus musculus. In words: Drug metabolism in plasma of chimeric mouse transplanted with human hepatocytes at 3 mg/kg, iv as single dose. Set-up: dose 3 mg/kg, route intravenous. The format is ADME, organism-based, Hepatocyte. The method, boiled down: as §4
Series [16] addresses T2, aldehyde oxidase (Homo sapiens, UniProt Q06278).
T2 sequence (Q06278 whole entry): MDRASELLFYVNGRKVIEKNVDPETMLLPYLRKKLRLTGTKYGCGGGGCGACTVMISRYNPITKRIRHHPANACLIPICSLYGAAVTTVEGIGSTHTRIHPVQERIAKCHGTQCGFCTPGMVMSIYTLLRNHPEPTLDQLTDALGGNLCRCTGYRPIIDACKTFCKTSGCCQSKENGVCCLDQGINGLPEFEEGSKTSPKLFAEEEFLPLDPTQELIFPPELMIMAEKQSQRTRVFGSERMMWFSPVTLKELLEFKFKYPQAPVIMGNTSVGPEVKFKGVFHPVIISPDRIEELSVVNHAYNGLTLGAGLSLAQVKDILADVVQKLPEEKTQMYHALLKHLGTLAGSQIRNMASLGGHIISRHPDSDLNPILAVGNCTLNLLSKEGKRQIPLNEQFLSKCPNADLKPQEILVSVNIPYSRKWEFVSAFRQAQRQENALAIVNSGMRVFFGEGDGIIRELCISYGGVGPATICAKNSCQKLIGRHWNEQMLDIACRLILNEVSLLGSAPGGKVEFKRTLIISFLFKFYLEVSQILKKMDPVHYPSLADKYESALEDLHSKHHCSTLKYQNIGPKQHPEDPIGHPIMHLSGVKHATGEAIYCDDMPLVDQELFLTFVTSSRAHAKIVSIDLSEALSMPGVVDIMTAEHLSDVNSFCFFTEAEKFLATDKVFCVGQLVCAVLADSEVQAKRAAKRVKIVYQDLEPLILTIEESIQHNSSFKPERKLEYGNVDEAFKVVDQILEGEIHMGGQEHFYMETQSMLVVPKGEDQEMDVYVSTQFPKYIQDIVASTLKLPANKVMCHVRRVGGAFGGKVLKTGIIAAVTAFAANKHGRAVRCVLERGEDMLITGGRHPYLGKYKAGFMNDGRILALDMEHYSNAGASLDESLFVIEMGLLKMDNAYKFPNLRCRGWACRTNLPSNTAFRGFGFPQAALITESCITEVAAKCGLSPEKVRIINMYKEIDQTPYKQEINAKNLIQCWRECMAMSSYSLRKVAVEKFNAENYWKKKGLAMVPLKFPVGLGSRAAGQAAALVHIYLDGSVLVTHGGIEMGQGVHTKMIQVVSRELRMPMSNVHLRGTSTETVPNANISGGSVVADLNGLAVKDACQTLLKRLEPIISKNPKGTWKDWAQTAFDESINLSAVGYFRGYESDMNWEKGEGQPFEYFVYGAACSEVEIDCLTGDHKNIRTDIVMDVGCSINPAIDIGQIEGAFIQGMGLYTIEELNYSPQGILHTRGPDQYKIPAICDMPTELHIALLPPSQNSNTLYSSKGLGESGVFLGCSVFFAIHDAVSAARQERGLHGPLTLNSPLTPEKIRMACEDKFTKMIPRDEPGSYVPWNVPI
In words: Activity of aldehyde oxidase in hepatocytes isolated from chimeric mouse transplanted with human hepatocytes assessed as enzyme-mediated drug metabolism measured as compound remaining at 10 uM after 2 hrs by LC/MS/MS analysis. The format is ADME, cell-based, Hepatocyte. To be noted: read-out: Stability. The essentials:
as §2

Series [17] in a line: Retention time of the compound by UV/mass spectrometry. The format is physicochemical. The essentials: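 Retention time on Acquity BEH C18 column (1.7 µm, 2.1×100 mm). Mobile phase 5 mM ammonium formate with 5% acetonitrile against acetonitrile, at 0.2 mL/min. Gradient: 100:0 to 2.5 min, linear to 65:35 by 25 min, 10:90 to 27 min. Detection by UV at 254 nm and MS.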
The nature of series [18]: Plasma protein binding in rat by equilibrium dialysis method. To be noted: read-out: PPB (converted). The format is ADME, cell-free. In general terms: In equilibrium dialysis only unbound substance equilibrates across the membrane.

`CC(C)n1nc(-c2cnc(N)nc2-c2ccccc2)ccc1=O`: the Cmax in [1] came out at 253 ng/mL. In addition, the values for the half-life in series [2], in [3] and in [6] were 24 min, 48 min and 42 min, respectively. The values for the clearance in series [4] and in series [5] were 34 mL/min/kg and 70.7 mL/min/kg, respectively. The hepatocyte CLint at 10 µM in series [7] turned out to be 5 µL/min/1e6 cells; in series [8], 10 µL/min/1e6 cells. Also, the dose excreted in series [9] is 1.1%; in series [10], 0.1%; in series [13], 0.1%; in [14] it was 0.1%. Also, the Drug metabolism result in the series on Mus musculus [11] and in the series with Mus musculus [15] was “metabolite_detected” each time. Further, the remaining at 2 h, 10 µM came to 58.4% on aldehyde oxidase [12] and 27.5% on aldehyde oxidase [16]. In series [17], the Retention_time came to 20 min. The fraction unbound in [18] is 0.246.

What is called Cmax is the highest concentration seen after dosing. Usually half-life stands for the time needed for the level to fall by half in the phase considered. Higher therefore signals slow loss.
